In brackets after ≈: the same amount, converted by molar mass. Activity calls are given as the source filed them. The rule behind the calls is not given here.
What was measured:
Leishmania mexicana [1] = experiment: Antileishmanial activity against Leishmania mexicana MNYC/BZ/62/M379 promastigotes at 10 ug/ml after 48 hrs by hemocytometer; type: functional, organism-based
Leishmania mexicana [2] = experiment: Antileishmanial activity against Leishmania mexicana MHOM/MX/00/Tab3 promastigotes at 10 ug/ml after 48 hrs by hemocytometer; type: functional, organism-based
Leishmania mexicana [3] = experiment: Antileishmanial activity against Leishmania mexicana MNYC/BZ/62/M379 promastigotes at 100 ug/ml after 48 hrs by hemocytometer; type: functional, organism-based
Leishmania mexicana [4] = experiment: Antileishmanial activity against Leishmania mexicana MHOM/MX/00/Tab3 promastigotes at 100 ug/ml after 48 hrs by hemocytometer; type: functional, organism-based
Leishmania mexicana [5] = experiment: Antileishmanial activity against Leishmania mexicana MNYC/BZ/62/M379 promastigotes assessed as survival rate after 6 days by hemocytometer; type: functional
In short: (§1)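 Promastigotes were grown cell-free at 26°C in DMEM with 10% heat-inactivated FCS, with drug at 0.01–100 µg/ml. Parasite density was counted by hemacytometer every other day, and the value was taken on day 6. Data were recorded in triplicate, and experiments were run four times.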

Leishmania mexicana [6] = experiment: Antileishmanial activity against Leishmania mexicana MHOM/MX/00/Tab3 promastigotes assessed as survival rate after 6 days by hemocytometer; type: functional; in short: as §1
Leishmania mexicana [7] = experiment: Antileishmanial activity against Leishmania mexicana MNYC/BZ/62/M379 promastigotes measured on day 6 by hemocytometer; type: functional; conditions: MNYC/BZ/62/M379, 144 h, read-out: ED50 (the source's name)
In short: (§2)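 Promastigotes were cultured cell-free at 26°C in DMEM with 10% heat-inactivated FCS, with hydroxyurea at 0.01-100 µg/ml. Density was counted by hemacytometer every other day, and inhibition versus untreated control was taken on day 6 of culture.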

Leishmania mexicana [8] = experiment: Antileishmanial activity against Leishmania mexicana MHOM/MX/00/Tab3 promastigotes measured on day 6 by hemocytometer; type: functional; conditions: MHOM/MX/00/Tab3, 144 h, read-out: ED50 (the source's name); in short: as §2
Leishmania mexicana [9] = experiment: Antileishmanial activity against Leishmania mexicana MHOM/MX/00/Tab3 infected in BALB/c mouse macrophage assessed as growth inhibition at 1 ug/ml after 6 days by hemocytometer; type: functional
In short: (§3)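 Resident peritoneal macrophages from male BALB/c mice were plated at 10^6 cells/ml and incubated for 24 h at 32°C in 5% CO2. Adherent cells were infected with 10^7 mid-log amastigote-like forms for 48 h at 32°C, then washed. Drug was applied for 6 days at 32°C, then replaced with drug-free medium and shifted to 26°C. Released promastigotes were counted by hemacytometer 6 days later, in triplicate. Inhibition = 100×(Tc−Tp)/Tc versus untreated.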

Leishmania mexicana [10] = experiment: Antileishmanial activity against Leishmania mexicana MHOM/MX/00/Tab3 infected in BALB/c mouse macrophage assessed as growth inhibition at 10 ug/ml after 6 days by hemocytometer; type: functional; in short: as §3
Leishmania mexicana [11] = experiment: Antileishmanial activity against Leishmania mexicana MHOM/MX/00/Tab3 infected in BALB/c mouse macrophage assessed as growth inhibition at 100 ug/ml after 6 days by hemocytometer; type: functional; conditions: MHOM/MX/00/Tab3, 144 h
In short: (§4)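 Peritoneal resident macrophages from male BALB/c mice (20-25 g) were pooled, washed, plated at 10^6 cells/ml, and left to adhere for 24 h at 32°C in 5% CO2. Adherent cells were infected with 10^7 mid-log amastigote-like forms for 48 h, then washed. Drug was given at 0.01-100 µg/ml for 3, 6, 9 or 12 days at 32°C. After removal, plates moved to 26°C; released promastigotes were hemacytometer-counted 6 days later. Inhibition = 100 x (Tc − Tp)/Tc; triplicate.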

Leishmania mexicana [12] = experiment: Antileishmanial activity against Leishmania mexicana MNYC/BZ/62/M379 infected in BALB/c mouse macrophage assessed as growth inhibition at 1 ug/ml after 6 days by hemocytometer; type: functional; in short: as §3
Leishmania mexicana [13] = experiment: Antileishmanial activity against Leishmania mexicana MNYC/BZ/62/M379 infected in BALB/c mouse macrophage assessed as growth inhibition at 10 ug/ml after 6 days by hemocytometer; type: functional; in short: as §3
Leishmania mexicana [14] = experiment: Antileishmanial activity against Leishmania mexicana MNYC/BZ/62/M379 infected in BALB/c mouse macrophage assessed as growth inhibition at 100 ug/ml after 6 days by hemocytometer; type: functional; conditions: MNYC/BZ/62/M379, 144 h; in short: as §4
Leishmania mexicana [15] = experiment: Antileishmanial activity against Leishmania mexicana MHOM/MX/00/Tab3 infected in BALB/c mouse macrophage measured on day 6 by hemocytometer; type: functional; conditions: MHOM/MX/00/Tab3, 144 h, read-out: ED50 (the source's name); in short: as §4
Leishmania mexicana [16] = experiment: Antileishmanial activity against Leishmania mexicana MNYC/BZ/62/M379 infected in BALB/c mouse macrophage measured on day 6 by hemocytometer; type: functional; conditions: MNYC/BZ/62/M379, 144 h, read-out: ED50 (the source's name); in short: as §4
Leishmania mexicana [17] = experiment: Cell cycle arrest in Leishmania mexicana assessed as accumulation at G2/M phase at 10 ug/ml after 48 hrs by fluorescence-activated cell sorter; type: functional, organism-based
In short: (§5)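 Mid-log promastigotes were exposed 48 h at 26°C to 1, 10 or 100 µg/ml, washed in PBS with 0.02 M EDTA, and fixed in cold methanol for 24 h. They were then stained 20 min at 25°C with RNase I (50 µg/ml) and PI (25 µg/ml), kept on ice, and analysed by FACS for DNA content.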

Leishmania mexicana [18] = experiment: Cell cycle arrest in Leishmania mexicana assessed as accumulation at G2/M phase at 100 ug/ml after 48 hrs by fluorescence-activated cell sorter; type: functional, organism-based; in short: as §5
Leishmania mexicana [19] = experiment: Cell cycle arrest in Leishmania mexicana assessed as accumulation at G2/M phase at 1 ug/ml after 48 hrs by fluorescence-activated cell sorter; type: functional, organism-based; in short: as §5
Leishmania mexicana [20] = experiment: Antileishmanial activity against Leishmania mexicana infected in BALB/c mouse macrophage assessed as growth inhibition at 0.01 ug/ml after 3 days by hemocytometer; type: functional; conditions: 72 h; in short: as §4
Leishmania mexicana [21] = experiment: Antileishmanial activity against Leishmania mexicana infected in BALB/c mouse macrophage assessed as growth inhibition at 0.01 ug/ml after 12 days by hemocytometer; type: functional; conditions: 288 h; in short: as §4
Leishmania mexicana [22] = experiment: Antileishmanial activity against Leishmania mexicana infected in BALB/c mouse macrophage assessed as growth inhibition at 0.1 ug/ml after 3 days by hemocytometer; type: functional; conditions: 72 h; in short: as §4
Leishmania mexicana [23] = experiment: Antileishmanial activity against Leishmania mexicana infected in BALB/c mouse macrophage assessed as growth inhibition at 0.1 ug/ml after 12 days by hemocytometer; type: functional; conditions: 288 h; in short: as §4
Leishmania mexicana [24] = experiment: Antileishmanial activity against Leishmania mexicana infected in BALB/c mouse macrophage assessed as growth inhibition at 1 ug/ml after 3 days by hemocytometer; type: functional; conditions: 72 h; in short: as §4
Leishmania mexicana [25] = experiment: Antileishmanial activity against Leishmania mexicana infected in BALB/c mouse macrophage assessed as growth inhibition at 1 ug/ml after 12 days by hemocytometer; type: functional; conditions: 288 h; in short: as §4
Leishmania mexicana [26] = experiment: Antileishmanial activity against Leishmania mexicana infected in BALB/c mouse macrophage assessed as growth inhibition at 10 ug/ml after 3 days by hemocytometer; type: functional; conditions: 72 h; in short: as §4
Leishmania mexicana [27] = experiment: Antileishmanial activity against Leishmania mexicana infected in BALB/c mouse macrophage assessed as growth inhibition at 10 ug/ml after 12 days by hemocytometer; type: functional; conditions: 288 h; in short: as §4
Leishmania mexicana [28] = experiment: Antileishmanial activity against Leishmania mexicana infected in BALB/c mouse macrophage assessed as growth inhibition at 100 ug/ml after 3 days by hemocytometer; type: functional, organism-based; in short: as §4
Leishmania mexicana [29] = experiment: Antileishmanial activity against Leishmania mexicana promastigotes assessed as parasite burden at 1 ug/ml after 8 days by hemacytometer
Leishmania mexicana [30] = experiment: Antileishmanial activity against Leishmania mexicana promastigotes assessed as parasite burden at 10 ug/ml after 8 days by hemacytometer
Leishmania mexicana [31] = experiment: Antileishmanial activity against Leishmania mexicana promastigotes assessed as parasite burden at 100 ug/ml after 8 days by hemacytometer
Leishmania mexicana [32] = experiment: Antileishmanial activity against Leishmania mexicana MHOM/MX/00/Tab3 infected in BALB/c mouse macrophage assessed as growth inhibition at 25 ug/ml after 6 days by hemocytometer; type: functional, organism-based
Leishmania mexicana [33] = experiment: Antileishmanial activity against Leishmania mexicana MNYC/BZ/62/M379 infected in BALB/c mouse macrophage assessed as growth inhibition at 25 ug/ml after 6 days by hemocytometer; type: functional, organism-based

NC(=O)NO [HYDROXYUREA]
Activity (Leishmania mexicana [1]): Active | Activity (Leishmania mexicana [2]): Active | Activity (Leishmania mexicana [3]): Active | Activity (Leishmania mexicana [4]): Active | Survival (Leishmania mexicana [5]): 11.6% | Survival (Leishmania mexicana [6]): 3.1% | EC50 (Leishmania mexicana [7]): 0.05 µg/mL (≈ 0.657 µM) | EC50 (Leishmania mexicana [8]): 0.05 µg/mL (≈ 0.657 µM) | inhibition at 1 µg/mL (Leishmania mexicana [9]; MHOM/MX/00/Tab3, 144 h): 96% | inhibition at 10 µg/mL (Leishmania mexicana [10]; MHOM/MX/00/Tab3, 144 h): 100% | inhibition at 100 µg/mL (Leishmania mexicana [11]): 100% | inhibition at 1 µg/mL (Leishmania mexicana [12]; MNYC/BZ/62/M379, 144 h): 94% | inhibition at 10 µg/mL (Leishmania mexicana [13]; MNYC/BZ/62/M379, 144 h): 100% | inhibition at 100 µg/mL (Leishmania mexicana [14]): 100% | EC50 (Leishmania mexicana [15]): 0.015 µg/mL (≈ 0.197 µM) | EC50 (Leishmania mexicana [16]): 0.015 µg/mL (≈ 0.197 µM) | Activity (Leishmania mexicana [17]): Active | Activity (Leishmania mexicana [18]): Active | Activity (Leishmania mexicana [19]): inactive | inhibition at 0.01 µg/mL (Leishmania mexicana [20]): 44% | inhibition at 0.01 µg/mL (Leishmania mexicana [21]): 67% | inhibition at 0.1 µg/mL (Leishmania mexicana [22]): 72% | inhibition at 0.1 µg/mL (Leishmania mexicana [23]): 85% | inhibition at 1 µg/mL (Leishmania mexicana [24]): 87% | inhibition at 1 µg/mL (Leishmania mexicana [25]): 94% | inhibition at 10 µg/mL (Leishmania mexicana [26]): 93% | inhibition at 10 µg/mL (Leishmania mexicana [27]): 98% | inhibition (Leishmania mexicana [28]): Active | Activity (Leishmania mexicana [29]): 8.5 ×10⁶ /ml | Activity (Leishmania mexicana [30]): 4.3 ×10⁶ /ml | Activity (Leishmania mexicana [31]): 0 mL⁻¹

MEGLUMINE ANTIMONATE
inhibition (Leishmania mexicana [9]): 32% | inhibition (Leishmania mexicana [10]): 54% | inhibition (Leishmania mexicana [32]): 77% | inhibition (Leishmania mexicana [12]): 33% | inhibition (Leishmania mexicana [13]): 69% | inhibition (Leishmania mexicana [33]): 93%
